A short description of data set [1]: melting temperature; fluorescence melt of hairpins on a sequencing array, two-state fit, raised by 9.35 °C to match UV melts. Conditions: sodium 0.088 M. The procedure, abridged: (§1)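 Hairpins were imaged by Cy3 fluorescence on a sequenced MiSeq flow cell with annealed Cy3 and quencher oligos, in 50 mM Na-HEPES pH 8.0, 25 mM NaCl, in 2.5 °C steps up to 60 °C. Bootstrapped two-state fits of normalised signals gave melting temperature and folding enthalpy. Four replicates were combined by inverse variance, and fitted temperatures were raised by 9.35 °C to match UV melts.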

A short description of data set [2]: folding enthalpy; higher = less favourable; fluorescence melt of hairpins on a sequencing array, two-state fit. The conditions noted are these: sodium 0.088 M. The procedure, abridged:
as §1

Regarding GCGGAGGGAAACCCCCAC (.((.((....)).)).), the Tm in data set [1] is 22.4 °C. Further, in data set [2], the folding enthalpy was -7.96 kcal/mol.
As for GTCCTCGGAAACGAGGGC (.(((((....))))).), the Tm in data set [1] was 62.3 °C. Also, the folding enthalpy in data set [2] was -30.3 kcal/mol.
For GATCCAGGGATGGATC ((((((....)))))), in data set [1], the Tm was found to be 53.3 °C. Also, the folding enthalpy in data set [2] is -38.9 kcal/mol.
In the same order, the values of GCCCCGTCGAAAGACGGC (((..(((....)))))) are 34.4 °C and -4.65 kcal/mol.
Regarding GATACCGAAAGGTTATC ((((((....))).))), in data set [1], the Tm came to 37.6 °C. Further, the folding enthalpy in data set [2] is -17.7 kcal/mol.
For GAGGTGGGAAACCGTCTC (((..((....))..))), the Tm in data set [1] was found to be 31.1 °C. Further, the folding enthalpy in data set [2] was -8.21 kcal/mol.
On to GAAGACGAAAGTCTTTTC ((((((....)))..))), for which, in data set [1], the Tm was found to be 47.1 °C. Besides, in data set [2], the folding enthalpy is -13.4 kcal/mol.
As for GGGGGCGAAAGCCTTCCC ((((((....)))..))), the Tm in data set [1] came out at 42.3 °C. Also, the folding enthalpy in data set [2] is -13.1 kcal/mol.
Consider GATTCAGGAAACTGAGTC ((.((((....)))).)), for which the Tm in data set [1] was 38.5 °C. Moreover, in data set [2], the folding enthalpy was -31.1 kcal/mol.
Regarding GCTATGCGAAAGCCTGGC ((.(.((....)).).)), the Tm in data set [1] was 36.9 °C. Besides, the folding enthalpy in data set [2] was -18.8 kcal/mol.
With GGTAGGGGAAACCCTGTC (..((((....))))..), the Tm in data set [1] turned out to be 32.2 °C. For the same sequence, the folding enthalpy in data set [2] is -13.1 kcal/mol.
As to GATACCGAAAGGTGCATC ((((((....)))..))), the Tm in data set [1] came to 27.4 °C. For the same sequence, in data set [2], the folding enthalpy was -9.69 kcal/mol.
In the same order, the values of GCGATAGATCGC ((((....)))) are 49.7 °C and -21.7 kcal/mol.
Turning to GATCGATAACTCGATC ((((((....)))))), the Tm in data set [1] was determined as 49.3 °C. Besides, the folding enthalpy in data set [2] was -36.3 kcal/mol.
GCGTGGGGAAACTCACGC (((((.(....).))))): in data set [1], the Tm was found to be 61.4 °C. For the same sequence, in data set [2], the folding enthalpy is -42.9 kcal/mol.
Turning to GAGGTCCGAAAGGATCTC (((.(((....))).))), in data set [1], the Tm is 59.6 °C. The folding enthalpy in data set [2] is -37.9 kcal/mol.
Turning to GATCTCGAGCGAGATC ((((((....)))))), the Tm in data set [1] was determined as 53.3 °C. Besides, the folding enthalpy in data set [2] was -48.4 kcal/mol.
For the sequence GTCTGACCGAAAGGTGAC (((..(((....)))))), the Tm in data set [1] came out at 38.9 °C. For the same sequence, the folding enthalpy in data set [2] is -19.3 kcal/mol.
Turning to GTGTGTACGAAAGTACAC (((..(((....)))))), the Tm in data set [1] came out at 64.2 °C. Also, the folding enthalpy in data set [2] is -14.8 kcal/mol.
In the same order, the values of GGCCAATCGAAAGATGCC (((..(((....)))))) are 42.9 °C and -23.9 kcal/mol.
On to GATCACTGCTGTGATC ((((((....)))))), for which, in data set [1], the Tm amounted to 57.1 °C. Besides, in data set [2], the folding enthalpy is -38.2 kcal/mol.
For the sequence GCCTACGAAAGTAAAGGC ((((((....)))..))), the Tm in data set [1] worked out at 50.2 °C. The folding enthalpy in data set [2] is -41.2 kcal/mol.
Turning to GCTGAGGGAAACTTCAGC (((((.(....).))))), the Tm in data set [1] was 48.6 °C. Moreover, the folding enthalpy in data set [2] was -32.5 kcal/mol.
In the same order, the values of GATCGATATTCGATC ((((((...)))))) are 52.6 °C and -30.3 kcal/mol.
As to GCAACGCGAAAGCCTTGC ((((.((....)).)))), in data set [1], the Tm came to 47.9 °C. Further, the folding enthalpy in data set [2] is -21.5 kcal/mol.
Consider GATCAAGTATTGATC ((((((...)))))), for which the Tm in data set [1] turned out to be 51.8 °C. In addition, the folding enthalpy in data set [2] was -43.4 kcal/mol.
As to GGCACGACGAAAGTCGCC (((..(((....)))))), the Tm in data set [1] stood at 38.4 °C. The folding enthalpy in data set [2] is -8.64 kcal/mol.
With GATGCCGGAAACGACACC (.((.((....)).)).), the Tm in data set [1] amounted to 24.4 °C. For the same sequence, the folding enthalpy in data set [2] is -13.5 kcal/mol.
As to GTGCGAGGAAACTTGCGC (.((.((....)).)).), in data set [1], the Tm was found to be 46 °C. Besides, in data set [2], the folding enthalpy was -18.1 kcal/mol.
On to GCTCGCGAAAGCGCTAGC ((((((....)))..))), for which, in data set [1], the Tm was 42.6 °C. For the same sequence, the folding enthalpy in data set [2] was -11.9 kcal/mol.
Consider GGTCCAGGAAACTGGGCC ((.((((....)))).)), for which, in data set [1], the Tm is 60.2 °C. The folding enthalpy in data set [2] is -43.4 kcal/mol.
Consider GCCATGCGAAAGCCAGGC (((..((....))..))), for which the Tm in data set [1] came to 55.4 °C. Also, the folding enthalpy in data set [2] was -21 kcal/mol.
Turning to GATCTCGGCTGAGATC ((((((....)))))), the Tm in data set [1] is 56.5 °C. Further, the folding enthalpy in data set [2] was -44.5 kcal/mol.
On to GGGCATGGAAACACGCCC ((((.((....)).)))), for which the Tm in data set [1] stood at 51.8 °C. For the same sequence, the folding enthalpy in data set [2] was -45.3 kcal/mol.
For GAAGAACGAAAGTTATTC (((.(((....))).))), the Tm in data set [1] turned out to be 42.5 °C. Moreover, the folding enthalpy in data set [2] is -31.6 kcal/mol.
With GCACGGGGAAACCCGCAC (..((((....))))..), the Tm in data set [1] is 25.2 °C. The folding enthalpy in data set [2] was -9.35 kcal/mol.
GACGGCGAAAGCCCGTC ((((((....))).))): the Tm in data set [1] was determined as 65.4 °C. For the same sequence, the folding enthalpy in data set [2] was -24.7 kcal/mol.
Regarding GACCGCGAAAGCGTTGTC ((((((....)))..))), the Tm in data set [1] turned out to be 40.1 °C. Besides, the folding enthalpy in data set [2] is -13.2 kcal/mol.
Consider GATCATCACATGATC ((((((...)))))), for which the Tm in data set [1] worked out at 49.1 °C. In addition, in data set [2], the folding enthalpy was -36.7 kcal/mol.
Regarding GATCTTGTATAAGATC ((((((....)))))), the Tm in data set [1] was 50.5 °C. For the same sequence, in data set [2], the folding enthalpy was -37.7 kcal/mol.
In the same order, the values of GATCGGTTGTCCGATC ((((((....)))))) are 57.1 °C and -33.8 kcal/mol.
Consider GGATTAGGAAACTAATTC (.(((((....))))).), for which the Tm in data set [1] worked out at 33.9 °C. In addition, the folding enthalpy in data set [2] was -25.2 kcal/mol.
GATCCGCGACCGGATC ((((((....)))))): the Tm in data set [1] worked out at 54.8 °C. The folding enthalpy in data set [2] is -38.4 kcal/mol.
On to GAGCACGAAAGTGTGCTC ((((((....)))..))), for which the Tm in data set [1] came out at 58.6 °C. In addition, the folding enthalpy in data set [2] is -31.2 kcal/mol.
In the same order, the values of GGCCGCTCGAAAGAGGCC (((..(((....)))))) are 56.5 °C and -48.5 kcal/mol.
In the same order, the values of GCAATGCGAAAGCAGAGC ((..(((....)))..)) are 55 °C and -19.5 kcal/mol.
Take GCGATGCGAAAGCTGCGC (((..((....))..))): in data set [1], the Tm is 64.2 °C. In addition, the folding enthalpy in data set [2] was -22.7 kcal/mol.

The values are drawn from the array DNA melting data of Ke et al. (doi:10.1101/2024.01.08.574731).
